From PubChem BioAssay
Compounds with a hit are over-represented: about 2.8% of the library has one in this group of screens.
PTEN del growth: growth suppressors of cells with PTEN tumor suppressor deletion. HCT116 PTEN-null viability, CellTiter-Glo, 60 h; stronger effect = lower value. viability, % at 10 µM. 140,000 compounds, 1.2% hits. AID 827;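 active means viability at or below a set limit, 4 SD under the median of all tested compounds, cut at about 3.7% in these data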;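 further: PTEN knockout HCT116 line with beta catenin targeted HCT116 as companion control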
bCat KO growth: beta-catenin-lacking colon tumor cell growth suppression. HCT116 beta-catenin knockout viability, CellTiter-Glo, 60 h; stronger effect = lower value. viability, % at 10 µM. 140,000 compounds, 1.5% hits. AID 818;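 active means viability at or under a set limit, the compound median less 4 SD, cut at about 6% in these data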
Yeast growth inh: yeast BB579 growth reduction in restrictive medium; inhibition, % at 10 µM; AID 804; S. cerevisiae BB579 growth, OD615, 48 h; 140,000 compounds, 0.51% hits;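 active means inhibition above a set limit, 3 SD over the mean compound inhibition, cut at about 44% in these data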
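Test system: DeaD yeast strain BB579 / Buffer or medium: restrictive glucose-based CSMM-D medium / Doses: single 10 µM dose / Schedule: 4 h cell preincubation, 48 h compound exposure, 30 °C humidified / Technique: culture absorbance at 615 nm / Controls: amphotericin B positive control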
sdo1 growth: compounds rescuing growth of sdo1-depleted yeast, bone marrow failure model | z-score at 10 µM | 140,000 compounds, 0.21% hits | S. cerevisiae sdo1-depleted JHY4D growth rescue, OD600 30 h; stronger effect = higher value; pdr5 snq2 efflux-pump mutant strain;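 active means z-score above 3 at both the 24 hr and the 30 hr optical density reads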
Yeast lifespan up: yeast lifespan extension | S. cerevisiae growth with nicotinamide, OD615; deaD strain in restrictive glucose medium | inhibition of the nicotinamide effect, % at 10 µM | 130,000 compounds, 0.68% hits;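 active means inhibition above a set limit, placed 3 SD over the median of all compounds, cut at about 26% in these data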
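Assay system: DeaD-strain S. cerevisiae. Medium: CSMM-D glucose medium, restrictive. Reagent: nicotinamide, 1.5 mM, co-present with compound. Compound: 10 µM single point, 0.25% DMSO. Schedule: culture preincubation 4 h, compound exposure 48 h, both 30 °C. Detection: absorbance at 615 nm.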
SDO1 rescue DR: SDO1-depleted yeast growth rescue confirmation; shares compounds with sdo1 growth; S. cerevisiae JHY4D (SDO1-depleted) growth rescue, OD600, 30 h; stronger effect = higher value; efflux-deficient strain, SNQ2 and PDR5 mutated; OD recovery (test concentration not listed); 440 compounds, 44% hits;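 active means yeast growth recovered at 30 hours, either rising with dose fitted slope above 0.001 or with average optical density gain above 0.07, some results past the limit were not filed as active; inactive means growth falling with dose or no effect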
A number is an active result.

What do the screens show for `C/C(Cn1cnc([N+](=O)[O-])n1)=N/NC(=O)COc1c(Cl)cc(Cl)cc1Cl`?
PTEN del growth: inactive; bCat KO growth: inactive; Yeast growth inh: inactive; sdo1 growth: inactive; Yeast lifespan up: inactive

How did O=C1COc2ccc(C(=O)COC(=O)c3ccc4ccccc4n3)cc2N1 do in these assays?
PTEN del growth: inactive; bCat KO growth: inactive; Yeast growth inh: inactive; sdo1 growth: inactive; Yeast lifespan up: inactive; SDO1 rescue DR: 0.099

What do the screens show for `CCCCOCP(=O)(CC)COCCCC`?
PTEN del growth: inactive; bCat KO growth: inactive; Yeast growth inh: inactive; sdo1 growth: inactive; Yeast lifespan up: inactive

How did O=C(CC1(O)C(=O)Nc2cc(Cl)cc(Cl)c21)c1ccccc1O (stereo not drawn) do in these assays?
PTEN del growth: inactive; bCat KO growth: inactive; Yeast growth inh: inactive; sdo1 growth: inactive; Yeast lifespan up: inactive

What do the screens show for `C/C(=N/NC(=O)c1ccc(C)s1)c1cccc(NC(=O)COc2ccc(Cl)cc2Cl)c1`?
PTEN del growth: inactive; bCat KO growth: inactive; Yeast growth inh: inactive; sdo1 growth: inactive; Yeast lifespan up: inactive; SDO1 rescue DR: inactive

What do the screens show for `CCOC(=O)C1CCCN(C(=O)c2ccccc2SCCOC)C1` (stereo not drawn)?
PTEN del growth: inactive; bCat KO growth: inactive; Yeast growth inh: inactive; sdo1 growth: inactive; Yeast lifespan up: inactive; SDO1 rescue DR: 0.081

Results for COc1ccc(-c2c(C)sc(NC(=O)c3ccnn3C)c2C#N)cc1 ?
PTEN del growth: inactive; bCat KO growth: inactive; Yeast growth inh: inactive; sdo1 growth: inactive; Yeast lifespan up: inactive; SDO1 rescue DR: 0.085

Results for COC(=O)c1ccc(CSc2nnc(C)n2N)o1 ?
PTEN del growth: inactive; bCat KO growth: inactive; Yeast growth inh: inactive; sdo1 growth: inactive; Yeast lifespan up: inactive

How did CC(=O)N(c1c(C)n(C)n(-c2ccccc2)c1=O)C1(C(=O)NC2CCCC2)CCCCC1 do in these assays?
PTEN del growth: inactive; bCat KO growth: inactive; Yeast growth inh: inactive; sdo1 growth: 11; Yeast lifespan up: inactive; SDO1 rescue DR: 0.064

Results for COc1ccccc1-c1c(-c2ccc(OCC(=O)NN)cc2O)n[nH]c1C(F)(F)F ?
PTEN del growth: inactive; bCat KO growth: inactive; Yeast growth inh: inactive; sdo1 growth: inactive; Yeast lifespan up: inactive

Results for CC(=O)Nc1ccc(SCC(=O)N(CCC#N)c2cc(C)cc(C)c2)cc1 ?
PTEN del growth: inactive; bCat KO growth: inactive; Yeast growth inh: inactive; sdo1 growth: 3.9; Yeast lifespan up: inactive; SDO1 rescue DR: 0.084

What do the screens show for `CCOC(=O)c1ccccc1NC(=O)c1cc(S(=O)(=O)N2CCOCC2)ccc1F`?
PTEN del growth: inactive; bCat KO growth: inactive; Yeast growth inh: inactive; sdo1 growth: inactive; Yeast lifespan up: inactive

Results for Cc1ccc(C(=O)NNC(=S)Nc2cccc3ccccc23)s1 ?
PTEN del growth: inactive; bCat KO growth: inactive; Yeast growth inh: inactive; sdo1 growth: inactive; Yeast lifespan up: inactive

Results for COc1ccc(CCNC(=O)c2c(O)c3cccc4c3n(c2=O)CC4)cc1 ?
PTEN del growth: inactive; bCat KO growth: inactive; Yeast growth inh: inactive; sdo1 growth: inactive; Yeast lifespan up: inactive

Results for CN(C)c1nc2c(c(=O)[nH]c(=O)n2C)n1Cc1ccccc1Br ?
PTEN del growth: inactive; bCat KO growth: inactive; Yeast growth inh: inactive; sdo1 growth: inactive; Yeast lifespan up: inactive

Results for COc1ccc(/C(N)=N/O)cc1O ?
PTEN del growth: inactive; bCat KO growth: inactive; Yeast growth inh: inactive; sdo1 growth: inactive; Yeast lifespan up: inactive

What do the screens show for `CC1CCN(c2cc(N3CCOCC3)c([N+](=O)[O-])cc2F)CC1`?
PTEN del growth: inactive; bCat KO growth: inactive; Yeast growth inh: inactive; sdo1 growth: inactive; Yeast lifespan up: inactive

Results for Brc1ccc(NC2=Nc3ccccc3CC2)cc1 ?
PTEN del growth: inactive; bCat KO growth: inactive; Yeast growth inh: inactive; sdo1 growth: 13; Yeast lifespan up: inactive; SDO1 rescue DR: 0.075

What do the screens show for `O=c1oc2ccccc2c2nccnc12`?
PTEN del growth: inactive; bCat KO growth: inactive; Yeast growth inh: inactive; sdo1 growth: 5.4; Yeast lifespan up: inactive; SDO1 rescue DR: inactive

How did Cc1ccc(C(=O)COC(=O)c2ccc(Br)o2)cc1C do in these assays?
PTEN del growth: inactive; bCat KO growth: inactive; Yeast growth inh: inactive; sdo1 growth: 3.7; Yeast lifespan up: inactive; SDO1 rescue DR: 0.081

How did COc1ccccc1N1CCN(C(c2cccs2)c2nnnn2C2CCCC2)CC1 (stereo not drawn) do in these assays?
PTEN del growth: inactive; bCat KO growth: inactive; Yeast growth inh: inactive; sdo1 growth: inactive; Yeast lifespan up: inactive

Results for COCCn1c(SCc2cnc(-c3ccccc3)s2)nnc1-c1ccncc1 ?
PTEN del growth: inactive; bCat KO growth: inactive; Yeast growth inh: inactive; sdo1 growth: inactive; Yeast lifespan up: inactive

How did COc1ccc(CNc2nc3c(c(=O)n(Cc4ccc(Br)cc4)c(=O)n3C)n2C)cc1 do in these assays?
PTEN del growth: inactive; bCat KO growth: inactive; Yeast growth inh: inactive; sdo1 growth: inactive; Yeast lifespan up: inactive; SDO1 rescue DR: inactive

How did COc1cccc(-c2ccc(SCC(=O)N3CCc4ccccc43)nn2)c1 do in these assays?
PTEN del growth: inactive; bCat KO growth: inactive; Yeast growth inh: inactive; sdo1 growth: inactive; Yeast lifespan up: inactive

Results for CC(C)c1ccc(NC(=O)C2CCCN(S(=O)(=O)c3cnc[nH]3)C2)cc1 (stereo not drawn) ?
PTEN del growth: inactive; bCat KO growth: inactive; Yeast growth inh: inactive; sdo1 growth: inactive; Yeast lifespan up: inactive; SDO1 rescue DR: inactive

Results for O=[N+]([O-])c1c(C(Cl)Cl)nn(-c2ccc(Cl)cc2)c1N1CCCCC1 ?
PTEN del growth: inactive; bCat KO growth: inactive; Yeast growth inh: inactive; sdo1 growth: inactive; Yeast lifespan up: inactive

What do the screens show for `CC(C)COC(=O)c1cc(-c2ccc(/C=N/n3cnnc3)o2)ccc1Cl`?
PTEN del growth: inactive; bCat KO growth: inactive; Yeast growth inh: inactive; sdo1 growth: 4; Yeast lifespan up: inactive; SDO1 rescue DR: 0.12

Results for CCOC(=O)/C=C1\SCC(=O)N1CC(=O)NC12CC3CC(CC(C3)C1)C2 ?
PTEN del growth: inactive; bCat KO growth: inactive; Yeast growth inh: inactive; sdo1 growth: 14; Yeast lifespan up: inactive; SDO1 rescue DR: 0.084

What do the screens show for `CC(=O)C1C(c2ccc(F)cc2)C2C(C)=NN=C2CC1(C)O` (stereo not drawn)?
PTEN del growth: inactive; bCat KO growth: inactive; Yeast growth inh: inactive; sdo1 growth: 9.7; Yeast lifespan up: inactive; SDO1 rescue DR: 0.072
